Test results from ChEMBL document CHEMBL1142767, “2-(2-Furanyl)-7-phenyl[1,2,4]triazolo[1,5-c]pyrimidin-5-amine analogs: highly potent, orally active, adenosine A2A antagonists. Part 1” (Bioorg Med Chem Lett, 2005).
The source made the active and inactive calls.

Assays:
Adenosine receptor A2a = Adenosine receptor A2a (Rattus norvegicus, UniProt P30543); assay: In vitro ability to displace [3H]SCH-58261 from A2A adenosine receptor in Rat
[1] = molecular target: Adenosine receptors; A1 & A2a (Rattus norvegicus) (UniProt P25099+P30543)
Chain of Adenosine receptors; A1 & A2a (Rattus norvegicus) (P25099 whole entry, looked up): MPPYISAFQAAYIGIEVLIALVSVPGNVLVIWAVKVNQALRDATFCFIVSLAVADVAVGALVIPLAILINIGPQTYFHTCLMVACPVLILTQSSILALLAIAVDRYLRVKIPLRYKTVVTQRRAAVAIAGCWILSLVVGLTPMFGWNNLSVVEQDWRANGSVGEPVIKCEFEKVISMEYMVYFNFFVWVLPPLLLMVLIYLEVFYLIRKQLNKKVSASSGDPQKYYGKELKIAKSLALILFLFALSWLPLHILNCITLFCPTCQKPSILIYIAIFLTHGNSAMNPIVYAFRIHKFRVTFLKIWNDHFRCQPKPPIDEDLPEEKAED
Chain of Adenosine receptors; A1 & A2a (Rattus norvegicus) (P30543 whole entry, looked up): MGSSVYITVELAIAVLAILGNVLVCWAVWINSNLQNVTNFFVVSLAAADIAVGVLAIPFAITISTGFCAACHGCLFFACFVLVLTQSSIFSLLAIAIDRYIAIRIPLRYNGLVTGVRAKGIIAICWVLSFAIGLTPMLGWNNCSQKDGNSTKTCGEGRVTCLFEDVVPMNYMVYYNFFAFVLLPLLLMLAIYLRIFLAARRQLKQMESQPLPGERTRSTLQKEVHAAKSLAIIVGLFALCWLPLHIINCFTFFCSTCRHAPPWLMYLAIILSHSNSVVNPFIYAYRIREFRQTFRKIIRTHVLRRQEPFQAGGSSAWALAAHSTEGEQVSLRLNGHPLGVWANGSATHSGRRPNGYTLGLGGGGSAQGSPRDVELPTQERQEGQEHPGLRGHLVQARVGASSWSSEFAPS

Rattus norvegicus [2] = assay: Anti-cataleptic activity in Rat at oral dose of 3 mg/kg retested at 1 hr after administration; type: functional
Summary of the method: (§1)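 Male CD rats, 200-240 g, housed 4 per cage on a 12-h light/dark cycle. Catalepsy was induced with haloperidol 1 mg/kg s.c. After 30 min, each rat was placed facing upward on a wire screen inclined at 60°, and time to move one limb was recorded (cut-off 120 s). Rats immobile >75 s received test compound orally and were retested at 1 and 4 h.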

Rattus norvegicus [3] = assay: Anti-cataleptic activity in Rat at oral dose of 3 mg/kg retested at 4 hr after administration; type: functional; summary of the method: as §1
Rattus norvegicus [4] = assay: Anti-cataleptic activity in Rat at oral dose of 3 mg/kg retested at 1 and 4 hr after administration; Activity Not Traced; type: functional, organism-based; set-up: dose 3 mg/kg; summary of the method: as §1

Chain of Adenosine receptor A2a (P30543 whole entry): as the sequence (P30543 whole entry, looked up) above

| Ki (Adenosine receptor A2a) | Index [1] | Structure (SMILES) | Activity (Rattus norvegicus [2]) | Activity (Rattus norvegicus [3]) | Activity (Rattus norvegicus [4]) |
| --- | --- | --- | --- | --- | --- |
| 2.8 nM | 135 | Nc1nc(-c2cccc(CO)c2)cc2nc(-c3ccco3)nn12 |  |  |  |
| 3.7 nM | 13 | Cc1cccc(-c2cc3nc(-c4ccco4)nn3c(N)n2)c1 |  |  |  |
| 4.5 nM | 65 | COc1ccc(OC)c(-c2cc3nc(-c4ccco4)nn3c(N)n2)c1 |  |  |  |
| 7.4 nM | 115 | Nc1nc(-c2cccc(CN3CCC(c4ccc(F)cc4)CC3)c2)cc2nc(-c3ccco3)nn12 | 20 | 20 |  |
| 21.7 nM | 27 | COc1cccc(-c2cc3nc(-c4ccco4)nn3c(N)n2)c1OC |  |  |  |
| 5 nM | 11 | Nc1cccc(-c2cc3nc(-c4ccco4)nn3c(N)n2)c1 |  |  |  |
| 4.7 nM | 31 | CC(C)c1ccc(-c2cc3nc(-c4ccco4)nn3c(N)n2)cc1 |  |  |  |
| 4 nM | 115 | COCCOc1cccc(N2CCN(Cc3cccc(-c4cc5nc(-c6ccco6)nn5c(N)n4)c3)CC2)c1 | 29 | 53 |  |
| 7.3 nM | 103 | COc1ccc(-c2cc3nc(-c4ccco4)nn3c(N)n2)cc1 |  |  |  |
| 4.6 nM | 69 | Nc1nc(-c2cccc(CN3CCN(c4ccccc4)CC3)c2)cc2nc(-c3ccco3)nn12 |  |  | inactive |
| 5.4 nM | 14 | N#Cc1cccc(-c2cc3nc(-c4ccco4)nn3c(N)n2)c1 |  |  |  |
| 8.4 nM | 19 | Cc1ccc(-c2cc3nc(-c4ccco4)nn3c(N)n2)cc1 |  |  |  |
| 7.3 nM | 64 | COc1ccc(-c2cc3nc(-c4ccco4)nn3c(N)n2)cc1OC |  |  |  |
| 6.4 nM | 71 | COCCOc1cc(F)c(N2CCN(Cc3cccc(-c4cc5nc(-c6ccco6)nn5c(N)n4)c3)CC2)c(F)c1 |  |  | inactive |
| 2.9 nM | 98 | COc1ccc(-c2cc3nc(-c4ccco4)nn3c(N)n2)c(OC)c1 |  |  |  |
| 2.2 nM | 338 | COCCOc1c(F)cc(N2CCN(Cc3cccc(-c4cc5nc(-c6ccco6)nn5c(N)n4)c3)CC2)cc1F | 28 | 47 |  |

| Ki (Adenosine receptor A2a) | Index [1] | Structure (SMILES) | Activity (Rattus norvegicus [2]) | Activity (Rattus norvegicus [3]) | Activity (Rattus norvegicus [4]) |
| --- | --- | --- | --- | --- | --- |
| 4.5 nM | 69 | COc1cc(-c2cc3nc(-c4ccco4)nn3c(N)n2)cc(OC)c1OC |  |  |  |
| 1700 nM | 1 | COc1cccc(OC)c1-c1cc2nc(-c3ccco3)nn2c(N)n1 |  |  |  |
| 5 nM | 20 | COc1cccc(-c2cc3nc(-c4ccco4)nn3c(N)n2)c1 |  |  |  |
| 3.6 nM | 85 | COCCOc1ccc(N2CCN(Cc3cccc(-c4cc5nc(-c6ccco6)nn5c(N)n4)c3)CC2)c(C#N)c1 |  |  | inactive |
| 4.4 nM | 15 | Nc1nc(-c2cccs2)cc2nc(-c3ccco3)nn12 |  |  |  |
| 2.8 nM | 601 | COCCOc1ccc(N2CCN(Cc3cccc(-c4cc5nc(-c6ccco6)nn5c(N)n4)c3)CC2)cc1 | 40 | 65 |  |
| 7 nM | 3 | Nc1nc(-c2ccccc2)cc2nc(-c3ccco3)nn12 |  |  |  |
| 2.7 nM | 72 | COCCOc1ccc(N2CCN(Cc3cccc(-c4cc5nc(-c6ccco6)nn5c(N)n4)c3)CC2)c(C)c1 |  |  | inactive |
| 2.7 nM | 642 | COCCOc1ccc(N2CCN(Cc3cccc(-c4cc5nc(-c6ccco6)nn5c(N)n4)c3)CC2)c(F)c1 | 20 | 0 |  |
| 4.5 nM | 17 | COc1ccc(-c2cc3nc(-c4ccco4)nn3c(N)n2)c(OC)c1OC |  |  |  |
| 22 nM | 12 | Cc1ccccc1-c1cc2nc(-c3ccco3)nn2c(N)n1 |  |  |  |
| 10.5 nM | 3 | Nc1nc(-c2cccc(CN3CCN(c4ccc(Cl)c(Cl)c4)CC3)c2)cc2nc(-c3ccco3)nn12 |  |  | inactive |
| 4.3 nM | 27 | COc1ccccc1-c1cc2nc(-c3ccco3)nn2c(N)n1 |  |  |  |
| 8.9 nM | 202 | COCCOc1ccc(C2CCN(Cc3cccc(-c4cc5nc(-c6ccco6)nn5c(N)n4)c3)CC2)cc1 | 0 | 0 |  |
| 2.9 nM | 204 | COCCOc1ccc(N2CCN(Cc3cccc(-c4cc5nc(-c6ccco6)nn5c(N)n4)c3)CC2)c(Cl)c1 | 12 | 15 |  |
| 3.3 nM | 134 | COCCOc1ccc(N2CCN(Cc3cccc(-c4cc5nc(-c6ccco6)nn5c(N)n4)c3)CC2)cc1OC | 33 | 39 |  |

| Structure (SMILES) | Ki (Adenosine receptor A2a) | Index [1] | Activity (Rattus norvegicus [2]) | Activity (Rattus norvegicus [3]) | Activity (Rattus norvegicus [4]) |
| --- | --- | --- | --- | --- | --- |
| Nc1nc(-c2ccccn2)cc2nc(-c3ccco3)nn12 | 1.4 nM | 34 |  |  |  |
| Nc1nc(-c2cccnc2)cc2nc(-c3ccco3)nn12 | 6.6 nM | 65 |  |  |  |
| Nc1nc(-c2cccc(-c3ccccc3)c2)cc2nc(-c3ccco3)nn12 | 5.5 nM | 82 |  |  |  |
| COCCOc1ccc(N2CCN(Cc3cccc(-c4cc5nc(-c6ccco6)nn5c(N)n4)c3)CC2)cc1C#N | 1.1 nM | 314 | 14 | 9 |  |
| Nc1nc(-c2ccncc2)cc2nc(-c3ccco3)nn12 | 1.9 nM | 66 |  |  |  |
| Nc1nc(-c2cccc(CN3CCC(c4ccccc4)CC3)c2)cc2nc(-c3ccco3)nn12 | 4.6 nM | 69 |  |  | inactive |
| CN(CCc1ccccc1)Cc1cccc(-c2cc3nc(-c4ccco4)nn3c(N)n2)c1 | 3.6 nM | 135 |  |  | inactive |
| Nc1nc(-c2cccc(CN3CCN(c4nccs4)CC3)c2)cc2nc(-c3ccco3)nn12 | 2.4 nM | 192 | 20 | 10 |  |
